From ChEMBL document CHEMBL4346684, “Synthesis and structure-bactericidal activity relationships of non-ketolides: 9-Oxime clarithromycin 11,12-cyclic carbonate featured with three-to eight-atom-length spacers at 3-OH” (Eur J Med Chem, 2019)
≈ marks a conversion by molar mass, not a printed value.

What was measured:
Format in all cases: functional
[1] = test system: Streptococcus pneumoniae; test: Antimicrobial activity against erythromycin-susceptible Streptococcus pneumoniae ATCC 49619 incubated in CAMHB medium for 20 to 24 hrs by two-fold microbroth dilution method
[2] = test system: Streptococcus pneumoniae; test: Antimicrobial activity against mef-encoded erythromycin resistant Streptococcus pneumoniae PU09 incubated in CAMHB medium for 20 to 24 hrs by two-fold microbroth dilution method
[3] = test system: Streptococcus pneumoniae; test: Bactericidal activity against erythromycin-susceptible Streptococcus pneumoniae ATCC 49619 assessed as reduction in colony formation incubated in CAMHB medium for 20 to 24 hrs followed by 24 hrs subculturing in the medium without test compound
[4] = test system: Streptococcus pneumoniae; test: Ratio of MBC to MIC for erythromycin-susceptible Streptococcus pneumoniae ATCC 49619
[5] = test system: Streptococcus pneumoniae; test: Bactericidal activity against mef-encoded erythromycin resistant Streptococcus pneumoniae PU09 assessed as reduction in colony formation incubated in CAMHB medium for 20 to 24 hrs followed by 24 hrs subculturing in the medium without test compound
[6] = test system: Streptococcus pneumoniae; test: Ratio of MBC to MIC for mef-encoded erythromycin resistant Streptococcus pneumoniae PU09
[7] = test system: Streptococcus pyogenes; test: Antimicrobial activity against inducibly erythromycin resistant Streptococcus pyogenes 01-968 expressing i-ermA incubated in CAMHB medium for 20 to 24 hrs by two-fold microbroth dilution method
[8] = test system: Streptococcus pyogenes; test: Bactericidal activity against inducibly erythromycin resistant Streptococcus pyogenes 01-968 expressing i-ermA assessed as reduction in colony formation incubated in CAMHB medium for 20 to 24 hrs followed by 24 hrs subculturing in the medium without test compound
[9] = test system: Streptococcus pyogenes; test: Ratio of MBC to MIC for inducibly erythromycin resistant Streptococcus pyogenes 01-968 expressing i-ermA
[10] = test system: Staphylococcus aureus; test: Antimicrobial activity against constitutively erythromycin resistant and methicillin resistant Staphylococcus aureus PU20 expressing c-ermC incubated in CAMHB medium for 20 hrs by two-fold microbroth dilution method; details: PU20, 20 h
How it was run: (§1)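 Purified fresh Staphylococcus isolate at about 5×10^5 CFU/ml final in CAMHB, 35 °C for 20 h. Each run included ATCC strains and reference antibiotics as QC, plus an antibiotic-free growth control.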

[11] = test system: Staphylococcus aureus; test: Bactericidal activity against constitutively erythromycin resistant and methicillin-resistant Staphylococcus aureus PU20 expressing c-ermC assessed as reduction in colony formation incubated in CAMHB medium for 20 hrs followed by 24 hrs subculturing in the medium without test compound
[12] = test system: Staphylococcus aureus; test: Antimicrobial activity against inducibly erythromycin-resistant and methicillin resistant Staphylococcus aureus PU32 expressing i-ermA incubated in CAMHB medium for 20 hrs by two-fold microbroth dilution method; details: PU32, 20 h; how it was run: as §1
[13] = test system: Staphylococcus aureus; test: Bactericidal activity against inducibly erythromycin-resistant and methicillin resistant Staphylococcus aureus PU32 expressing i-ermA assessed as reduction in colony formation incubated in CAMHB medium for 20 hrs followed by 24 hrs subculturing in the medium without test compound
[14] = test system: Staphylococcus aureus; test: Ratio of MBC to MIC for inducibly erythromycin-resistant and methicillin resistant Staphylococcus aureus PU32 expressing i-ermA
[15] = test system: Haemophilus influenzae; test: Antimicrobial activity against azithromycin-susceptible Haemophilus influenzae ATCC 49247 incubated in HTM broth medium for 20 to 24 hrs by two-fold microbroth dilution method
[16] = test system: Haemophilus influenzae; test: Bactericidal activity against azithromycin-susceptible Haemophilus influenzae ATCC 49247 assessed as reduction in colony formation incubated in HTM broth medium for 20 to 24 hrs followed by 24 hrs subculturing in the medium without test compound
[17] = test system: Haemophilus influenzae; test: Ratio of MBC to MIC for azithromycin-susceptible Haemophilus influenzae ATCC 49247
[18] = test system: Moraxella catarrhalis; test: Antimicrobial activity against erythromycin-susceptible Moraxella catarrhalis 13L332 incubated in CAMHB medium for 20 hrs by two-fold microbroth dilution method; details: 13L332, 20 h
How it was run: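 Clinical isolates and ATCC strains, purified by plate activation and used fresh; inoculum about 5×10^5 CFU/ml final. Grown in CAMHB at 35 °C for 20 h.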

[19] = test system: Moraxella catarrhalis; test: Bactericidal activity against erythromycin-susceptible Moraxella catarrhalis 13L332 assessed as reduction in colony formation incubated in CAMHB medium for 20 hrs followed by 24 hrs subculturing in the medium without test compound
[20] = test system: Moraxella catarrhalis; test: Ratio of MBC to MIC for erythromycin-susceptible Moraxella catarrhalis 13L332

Structure (SMILES) | MIC [1] | MIC [2] | MBC [3] | Ratio [4] | MBC [5] | Ratio [6] | MIC [7] | MBC [8] | Ratio [9] | MIC [10] | MBC [11] | MIC [12] | MBC [13] | Ratio [14] | MIC [15] | MBC [16] | Ratio [17] | MIC [18] | MBC [19] | Ratio [20]
C#CCNCCC(=O)O[C@H]1[C@H](C)[C@@H](O[C@@H]2O[C@H](C)C[C@H](N(C)C)[C@H]2O)[C@](C)(OC)C[C@@H](C)/C(=N\OC)[C@H](C)[C@H]2OC(=O)O[C@]2(C)[C@@H](CC)OC(=O)[C@@H]1C | 0.13 µg/mL (≈ 0.172 µM) | 2 µg/mL (≈ 2.65 µM) | 1 µg/mL (≈ 1.33 µM) | 8 | 4 µg/mL (≈ 5.31 µM) | 2 | 0.5 µg/mL (≈ 0.663 µM) | > 4 µg/mL | >8 | 256 µg/mL (≈ 340 µM) | > 256 µg/mL | 16 µg/mL (≈ 21.2 µM) | > 128 µg/mL | >8 | 128 µg/mL (≈ 170 µM) | 128 µg/mL (≈ 170 µM) | 1 |  |  | 
CC[C@H]1OC(=O)[C@H](C)[C@@H](OCC#Cc2ccc(NC(=O)c3ccccn3)nc2)[C@H](C)[C@@H](O[C@@H]2O[C@H](C)C[C@H](N(C)C)[C@H]2O)[C@](C)(OC)C[C@@H](C)/C(=N\OC)[C@H](C)[C@H]2OC(=O)O[C@@]21C | 4 µg/mL (≈ 4.55 µM) | 4 µg/mL (≈ 4.55 µM) | 16 µg/mL (≈ 18.2 µM) | 4 | 16 µg/mL (≈ 18.2 µM) |  | 16 µg/mL (≈ 18.2 µM) | 16 µg/mL (≈ 18.2 µM) | 1 | 128 µg/mL (≈ 145 µM) | > 256 µg/mL | > 256 µg/mL | > 256 µg/mL |  |  |  |  | 8 µg/mL (≈ 9.09 µM) | 8 µg/mL (≈ 9.09 µM) | 1
C=CCNCCC(=O)O[C@H]1[C@H](C)[C@@H](O[C@@H]2O[C@H](C)C[C@H](N(C)C)[C@H]2O)[C@](C)(OC)C[C@@H](C)/C(=N\OC)[C@H](C)[C@H]2OC(=O)O[C@]2(C)[C@@H](CC)OC(=O)[C@@H]1C | 1 µg/mL (≈ 1.32 µM) | 4 µg/mL (≈ 5.29 µM) | 2 µg/mL (≈ 2.65 µM) | 2 | 8 µg/mL (≈ 10.6 µM) |  | 1 µg/mL (≈ 1.32 µM) | > 8 µg/mL | >8 | > 256 µg/mL |  | 32 µg/mL (≈ 42.3 µM) | > 256 µg/mL | >8 | 256 µg/mL (≈ 339 µM) | 256 µg/mL (≈ 339 µM) | 1 |  |  | 
CC[C@H]1OC(=O)[C@H](C)[C@@H](OCC#Cc2cncc(NC(=O)c3ccccn3)c2)[C@H](C)[C@@H](O[C@@H]2O[C@H](C)C[C@H](N(C)C)[C@H]2O)[C@](C)(OC)C[C@@H](C)/C(=N\OC)[C@H](C)[C@H]2OC(=O)O[C@@]21C | 4 µg/mL (≈ 4.55 µM) | 4 µg/mL (≈ 4.55 µM) | 16 µg/mL (≈ 18.2 µM) | 4 | 16 µg/mL (≈ 18.2 µM) |  | 16 µg/mL (≈ 18.2 µM) | 32 µg/mL (≈ 36.4 µM) | 2 | 256 µg/mL (≈ 291 µM) | > 256 µg/mL | > 256 µg/mL | > 256 µg/mL |  |  |  |  | 8 µg/mL (≈ 9.09 µM) | 16 µg/mL (≈ 18.2 µM) | 2
CC[C@H]1OC(=O)[C@H](C)[C@@H](OC(=O)CCNCC#Cc2cccnc2)[C@H](C)[C@@H](O[C@@H]2O[C@H](C)C[C@H](N(C)C)[C@H]2O)[C@](C)(OC)C[C@@H](C)/C(=N\OC)[C@H](C)[C@H]2OC(=O)O[C@@]21C | 1 µg/mL (≈ 1.2 µM) | 8 µg/mL (≈ 9.63 µM) | 4 µg/mL (≈ 4.81 µM) | 4 | 16 µg/mL (≈ 19.3 µM) | 2 | 8 µg/mL (≈ 9.63 µM) | > 64 µg/mL | >8 | 256 µg/mL (≈ 308 µM) | > 256 µg/mL | 64 µg/mL (≈ 77 µM) | > 256 µg/mL | >4 | 256 µg/mL (≈ 308 µM) | 256 µg/mL (≈ 308 µM) | 1 |  |  | 
